{"source": "ChEMBL document CHEMBL4118066", "about": "“QSAR-driven design, synthesis and discovery of potent chalcone derivatives with antitubercular activity” (Eur J Med Chem, 2017)", "key": {"[1]": {"test_system": "Mycobacterium tuberculosis", "assay": "Antitubercular activity against isoniazid-resistant Mycobacterium tuberculosis H37Rv ATCC 35822 after 7 days under normoxic condition by microplate Alamar blue assay", "format": "functional", "conditions": "H37Rv ATCC 35822, 168 h", "how_it_was_run": "(§1)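 Replicating, normoxic cultures in Middlebrook 7H12 medium, exposed to compound for 7 d at 37 °C. Resazurin plus Tween 80 then added for a further 24 h at 37 °C. Fluorescence read at ex/em 530/590 nm. MIC is the lowest concentration giving 90% lower fluorescence than controls.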"}, "[2]": {"test_system": "Mycobacterium tuberculosis", "assay": "Antitubercular activity against rifampin-resistant Mycobacterium tuberculosis H37Rv ATCC 35838 after 7 days under normoxic condition by microplate Alamar blue assay", "format": "functional", "conditions": "H37Rv ATCC 35838, 168 h", "how_it_was_run": "as §1"}}, "data": [{"smiles": "NNC(=O)c1ccncc1", "note": "[ISONIAZID]", "values": [{"measurement": "MIC90", "setting": "[1]", "result": "> 5", "unit": "µM"}]}, {"smiles": "Cc1ccc(C(=O)/C=C/c2ccc([N+](=O)[O-])s2)cc1", "values": [{"measurement": "MIC90", "setting": "[2]", "result": 1.21, "unit": "µM"}, {"measurement": "MIC90", "setting": "[1]", "result": 0.96, "unit": "µM"}]}, {"smiles": "Cc1ccccc1C(=O)/C=C/c1ccc([N+](=O)[O-])o1", "values": [{"measurement": "MIC90", "setting": "[2]", "result": 1.08, "unit": "µM"}, {"measurement": "MIC90", "setting": "[1]", "result": 1.07, "unit": "µM"}]}, {"smiles": "O=C(/C=C/c1ccc([N+](=O)[O-])o1)c1ccc(Br)cc1", "values": [{"measurement": "MIC90", "setting": "[2]", "result": 0.76, "unit": "µM"}, {"measurement": "MIC90", "setting": "[1]", "result": 0.58, "unit": "µM"}]}, {"smiles": "O=C(/C=C/c1ccc([N+](=O)[O-])o1)c1ccc(-n2ccnc2)cc1", "values": [{"measurement": "MIC90", "setting": "[2]", "result": 1.19, "unit": "µM"}, {"measurement": "MIC90", "setting": "[1]", "result": 1.44, "unit": "µM"}]}, {"smiles": "O=C(/C=C/c1ccc([N+](=O)[O-])o1)c1ccc(N2CCCCC2)cc1", "values": [{"measurement": "MIC90", "setting": "[2]", "result": 0.07, "unit": "µM"}, {"measurement": "MIC90", "setting": "[1]", "result": "< 0.03", "unit": "µM"}]}, {"smiles": "Cc1cccc(C(=O)/C=C/c2ccc([N+](=O)[O-])o2)c1", "values": [{"measurement": "MIC90", "setting": "[2]", "result": 3.78, "unit": "µM"}, {"measurement": "MIC90", "setting": "[1]", "result": 1.93, "unit": "µM"}]}, {"smiles": "CSc1ccc(C(=O)/C=C/c2ccc([N+](=O)[O-])s2)cc1", "values": [{"measurement": "MIC90", "setting": "[2]", "result": 0.14, "unit": "µM"}, {"measurement": "MIC90", "setting": "[1]", "result": 0.22, "unit": "µM"}]}, {"smiles": "O=C(/C=C/c1ccc([N+](=O)[O-])o1)c1ccc(I)cc1", "values": [{"measurement": "MIC90", "setting": "[2]", "result": 1.18, "unit": "µM"}, {"measurement": "MIC90", "setting": "[1]", "result": 1.08, "unit": "µM"}]}, {"smiles": "CCCCc1ccc(C(=O)/C=C/c2ccc([N+](=O)[O-])o2)cc1", "values": [{"measurement": "MIC90", "setting": "[2]", "result": 4.7, "unit": "µM"}, {"measurement": "MIC90", "setting": "[1]", "result": 2.23, "unit": "µM"}]}, {"smiles": "CC(C)(C)c1ccc(C(=O)/C=C/c2ccc([N+](=O)[O-])s2)cc1", "values": [{"measurement": "MIC90", "setting": "[2]", "result": 0.14, "unit": "µM"}, {"measurement": "MIC90", "setting": "[1]", "result": 0.15, "unit": "µM"}]}, {"smiles": "O=C(/C=C/c1ccc([N+](=O)[O-])o1)c1ccc(-c2ccccc2)cc1", "values": [{"measurement": "MIC90", "setting": "[2]", "result": 3.45, "unit": "µM"}, {"measurement": "MIC90", "setting": "[1]", "result": 0.29, "unit": "µM"}]}, {"smiles": "O=C(/C=C/c1ccc([N+](=O)[O-])o1)c1cccc(Br)c1", "values": [{"measurement": "MIC90", "setting": "[2]", "result": 1.88, "unit": "µM"}, {"measurement": "MIC90", "setting": "[1]", "result": 1.12, "unit": "µM"}]}, {"smiles": "O=C(/C=C/c1ccc([N+](=O)[O-])o1)c1ccc(N2CCOCC2)cc1", "values": [{"measurement": "MIC90", "setting": "[2]", "result": 0.55, "unit": "µM"}, {"measurement": "MIC90", "setting": "[1]", "result": 0.11, "unit": "µM"}]}, {"smiles": "CO[C@H]1/C=C/O[C@@]2(C)Oc3c(C)c(O)c4c(O)c(c(/C=N/N5CCN(C)CC5)c(O)c4c3C2=O)NC(=O)/C(C)=C\\C=C\\[C@H](C)[C@H](O)[C@@H](C)[C@@H](O)[C@@H](C)[C@H](OC(C)=O)[C@@H]1C", "note": "[RIFAMPIN]", "values": [{"measurement": "MIC90", "setting": "[2]", "result": "> 1", "unit": "µM"}]}, {"smiles": "CCCCc1ccc(C(=O)/C=C/c2ccc([N+](=O)[O-])s2)cc1", "values": [{"measurement": "MIC90", "setting": "[2]", "result": 0.48, "unit": "µM"}, {"measurement": "MIC90", "setting": "[1]", "result": 0.31, "unit": "µM"}]}, {"smiles": "O=C(/C=C/c1ccc(Cl)s1)c1ccc(-n2ccnc2)cc1", "values": [{"measurement": "MIC90", "setting": "[2]", "result": 8.89, "unit": "µM"}, {"measurement": "MIC90", "setting": "[1]", "result": 9.03, "unit": "µM"}]}, {"smiles": "O=C(/C=C/c1ccc([N+](=O)[O-])s1)c1ccc(-n2ccnc2)cc1", "values": [{"measurement": "MIC90", "setting": "[2]", "result": 0.6, "unit": "µM"}, {"measurement": "MIC90", "setting": "[1]", "result": 0.3, "unit": "µM"}]}, {"smiles": "CC(C)(C)c1ccc(C(=O)/C=C/c2ccc([N+](=O)[O-])o2)cc1", "values": [{"measurement": "MIC90", "setting": "[2]", "result": 0.29, "unit": "µM"}, {"measurement": "MIC90", "setting": "[1]", "result": 0.22, "unit": "µM"}]}, {"smiles": "O=C(/C=C/c1ccc([N+](=O)[O-])o1)c1ccc(N2CCNCC2)cc1", "values": [{"measurement": "MIC90", "setting": "[2]", "result": 0.76, "unit": "µM"}, {"measurement": "MIC90", "setting": "[1]", "result": 0.19, "unit": "µM"}]}, {"smiles": "COc1ccc(/C=C/C(=O)c2cccc(I)c2)cc1", "values": [{"measurement": "MIC90", "setting": "[2]", "result": 8.31, "unit": "µM"}, {"measurement": "MIC90", "setting": "[1]", "result": 7.75, "unit": "µM"}]}, {"smiles": "O=C(/C=C/c1ccc([N+](=O)[O-])o1)c1ccc(C2CCCCC2)cc1", "values": [{"measurement": "MIC90", "setting": "[2]", "result": 1.12, "unit": "µM"}, {"measurement": "MIC90", "setting": "[1]", "result": 1.23, "unit": "µM"}]}, {"smiles": "COc1ccc(/C=C/C(=O)c2cccc(Br)c2)cc1", "values": [{"measurement": "MIC90", "setting": "[2]", "result": 9.28, "unit": "µM"}, {"measurement": "MIC90", "setting": "[1]", "result": 4.94, "unit": "µM"}]}, {"smiles": "CSc1ccc(C(=O)/C=C/c2ccc([N+](=O)[O-])o2)cc1", "values": [{"measurement": "MIC90", "setting": "[2]", "result": 0.24, "unit": "µM"}, {"measurement": "MIC90", "setting": "[1]", "result": 0.8, "unit": "µM"}]}]}
